Test [1] addresses T1, C-C chemokine receptor type 2 (Homo sapiens, UniProt P41597). The test can be described thus: Displacement of radiolabeled MCP1 from human CCR2 in PBMCs. The essentials: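 Competitive binding: test compound displaces radiolabeled MCP-1 from CCR2 on peripheral blood mononuclear cells. IC50 is given as mean ± SD when n = 2 and mean ± SEM when n > 2, with n the number of determinations.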

The target in test [2] is T2, C-C chemokine receptor type 3 (Homo sapiens) (UniProt P51677).
T2 sequence (whole entry): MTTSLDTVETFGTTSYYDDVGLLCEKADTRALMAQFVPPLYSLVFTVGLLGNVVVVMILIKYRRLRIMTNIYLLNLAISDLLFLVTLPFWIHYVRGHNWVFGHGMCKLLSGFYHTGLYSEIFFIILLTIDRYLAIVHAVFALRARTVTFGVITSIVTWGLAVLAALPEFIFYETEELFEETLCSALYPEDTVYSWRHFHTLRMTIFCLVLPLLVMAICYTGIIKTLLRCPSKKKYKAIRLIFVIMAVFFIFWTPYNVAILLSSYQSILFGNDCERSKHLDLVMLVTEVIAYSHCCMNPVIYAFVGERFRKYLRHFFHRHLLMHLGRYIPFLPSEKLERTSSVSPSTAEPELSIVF
The test can be described thus: Binding affinity for human CCR3 at 10 uM.

The target of test [3] is T1, C-C chemokine receptor type 2. Kind of test: Antagonist activity at human CCR2 in PBMCs assessed as inhibition of MCP1-induced calcium flux. The format is functional. A general note: Calcium assays in cells follow changes in intracellular calcium, usually with a dye or a luminescent sensor.
Test [4] in a line: Ratio of IC50 for wild type CCR2 to IC50 for CCR2 T292A mutant.
The species entered for another test is Homo sapiens. Kind of test: Selectivity for human CCR2 over human CCR3.
For test [5], the target named is T1, C-C chemokine receptor type 2. The test can be described thus: Binding affinity to wild type CCR2.
Test [6] addresses C-C chemokine receptor type 2 (Homo sapiens, UniProt P41597, T292A). Kind of test: Binding affinity to CCR2 T292A mutant.
Test [7] deals with C-C chemokine receptor type 2 (Homo sapiens, UniProt P41597, E291A). The test can be described thus: Binding affinity to CCR2 E291A mutant.
The nature of test [8]: Ratio of IC50 for wild type CCR2 to IC50 for CCR2 E291A mutant.

Sequence of C-C chemokine receptor type 2 (Homo sapiens, UniProt P41597, E291A) (P41597 whole entry E291A): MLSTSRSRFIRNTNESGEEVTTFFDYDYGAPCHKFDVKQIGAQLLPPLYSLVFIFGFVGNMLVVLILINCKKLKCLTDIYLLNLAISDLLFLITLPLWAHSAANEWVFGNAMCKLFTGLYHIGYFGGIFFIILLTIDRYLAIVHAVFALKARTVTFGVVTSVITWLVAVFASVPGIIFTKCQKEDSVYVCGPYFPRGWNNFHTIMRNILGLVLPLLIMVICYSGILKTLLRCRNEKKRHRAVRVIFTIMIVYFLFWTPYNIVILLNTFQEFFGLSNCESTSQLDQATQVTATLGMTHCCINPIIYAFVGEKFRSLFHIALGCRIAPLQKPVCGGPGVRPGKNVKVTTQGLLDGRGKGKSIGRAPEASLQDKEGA
T1 sequence (P41597 whole entry): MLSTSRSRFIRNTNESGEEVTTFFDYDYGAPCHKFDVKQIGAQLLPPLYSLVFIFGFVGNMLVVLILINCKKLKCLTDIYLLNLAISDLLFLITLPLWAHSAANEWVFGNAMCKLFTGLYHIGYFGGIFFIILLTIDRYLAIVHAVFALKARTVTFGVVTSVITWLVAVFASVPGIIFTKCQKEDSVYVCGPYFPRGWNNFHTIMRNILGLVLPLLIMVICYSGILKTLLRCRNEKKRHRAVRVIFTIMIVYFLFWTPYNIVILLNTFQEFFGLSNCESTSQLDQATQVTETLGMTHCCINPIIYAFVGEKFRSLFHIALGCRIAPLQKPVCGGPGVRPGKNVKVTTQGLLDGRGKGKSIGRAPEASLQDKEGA
Sequence of C-C chemokine receptor type 2 (Homo sapiens, UniProt P41597, T292A) (P41597 whole entry T292A): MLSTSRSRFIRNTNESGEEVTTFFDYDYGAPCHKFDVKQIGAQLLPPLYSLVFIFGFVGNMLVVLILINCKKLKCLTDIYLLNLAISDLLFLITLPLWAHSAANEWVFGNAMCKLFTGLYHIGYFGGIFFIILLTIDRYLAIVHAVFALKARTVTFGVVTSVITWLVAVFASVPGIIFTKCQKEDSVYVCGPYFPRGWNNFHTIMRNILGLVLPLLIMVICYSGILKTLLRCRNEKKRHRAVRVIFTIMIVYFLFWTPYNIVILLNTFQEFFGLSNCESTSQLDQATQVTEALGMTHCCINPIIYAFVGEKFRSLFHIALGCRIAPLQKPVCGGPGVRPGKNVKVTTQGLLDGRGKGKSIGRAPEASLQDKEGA

Regarding `O=C(CNC(=O)c1cccc(C(F)(F)F)c1)N[C@H]1CCCC[C@@H]1NC(=O)c1ccc(Cl)cc1` (racemic), in [1], the IC50 (as a rule, the concentration that gives 50% inhibition) stood at 12000 nM.
In test [1], `O=C(CNC(=O)c1cccc(C(F)(F)F)c1)N[C@H]1CCCC[C@@H]1NCc1ccc(Cl)cc1Cl` (racemic) had an IC50 of 7860 nM.
Consider `CSc1ccc(C(=O)N[C@@H]2CCCC[C@@H]2NC(=O)CNC(=O)c2cccc(C(F)(F)F)c2)cc1` (racemic), for which the inhibition (commonly how much of the control response was suppressed) in [2] came to 31%. For the same compound, the IC50 is 64 nM in test [1] and 215 nM in [3].
Consider `Cc1ccc(CN2CC[C@@H](NC(=O)CNC(=O)c3cccc(C(F)(F)F)c3)C2)c(C)c1`, for which, in test [4], the Ratio IC50 is 30.
As to `Cc1ccc(CN[C@H]2CCCC[C@@H]2NC(=O)CNC(=O)c2cccc(C(F)(F)F)c2)c(C)c1`, in test [2], the inhibition amounted to 54%. In [1], this compound returned an IC50 of 540 nM.
In the case of `O=C(CNC(=O)c1cccc(C(F)(F)F)c1)N[C@H]1CCCC[C@H]1NCc1ccc(C(F)(F)F)cc1` (racemic), the Selectivity ratio in the test listed under Homo sapiens was found to be 20. The same compound came in with an inhibition in test [2] of 47%. This compound also showed an IC50 in test [1] of 400 nM.
In the case of `Cc1cc(C)c(CN[C@H]2CCCC[C@@H]2NC(=O)CNC(=O)c2cccc(C(F)(F)F)c2)c(C)c1` (racemic), the IC50 in test [1] is 1190 nM.
Take `CSc1ccc(C(=O)N[C@@H]2CCCC[C@@H]2NC(=O)CNC(=O)c2cc(C(F)(F)F)ccc2NC(=O)NC(C)C)cc1`: the Ratio IC50 in test [4] is 40.5; in [8] it was 0.5. Further, the IC50 in test [5] came out at 7.5 nM; in [6] it was 304 nM; in test [7], 3.7 nM; in test [1], 5.1 nM; in test [3] it was 18 nM. Further, the inhibition in test [2] worked out at 37%.
As for `CC(C)c1ccc(CN[C@@H]2CCCC[C@@H]2NC(=O)CNC(=O)c2cccc(C(F)(F)F)c2)cc1` (racemic), the Selectivity ratio in the test listed under Homo sapiens amounted to 20. Also, the inhibition in [2] stood at 55%. In [1], this compound came in with an IC50 of 360 nM.
With `Cc1ccc(CN(C)[C@H]2CCCC[C@@H]2NC(=O)CNC(=O)c2cccc(C(F)(F)F)c2)c(C)c1` (racemic), the IC50 in test [1] worked out at 3010 nM.
In the case of `NS(=O)(=O)c1ccc(C(=O)N[C@@H]2CCCC[C@@H]2NC(=O)CNC(=O)c2cc(C(F)(F)F)ccc2NC(=O)C2CCCCC2)cc1` (racemic), in test [2], the inhibition is 10%. The figures for the half-inhibitory concentration (IC50) in [1] and in [3] were 9 nM and 3.7 nM, respectively.
Compound `CS(=O)(=O)c1ccc(C(=O)N[C@@H]2CCCC[C@@H]2NC(=O)CNC(=O)c2cccc(C(F)(F)F)c2)cc1` (racemic) registered an inhibition in test [2] of 3%. Moreover, in test [1], the IC50 stood at 87 nM.
As for `Nc1ccc(C(F)(F)F)cc1C(=O)NCC(=O)N[C@H]1CCCC[C@H]1NC(=O)c1ccc(S(N)(=O)=O)cc1` (racemic), the inhibition in test [2] stood at 6%. For the same compound, the IC50 was 23 nM in test [1] and 4.8 nM in test [3].
In the same order, the values of `O=C(CNC(=O)c1cccc(C(F)(F)F)c1)N[C@H]1CCCC[C@H]1NC(=O)c1ccc(I)cc1` are 27%, 37 nM and 30 nM.
Turning to `O=C(CNC(=O)c1cccc(C(F)(F)F)c1)N[C@H]1CCCC[C@H]1NCc1ccc(OC(F)(F)F)cc1` (racemic), the Selectivity ratio in the test filed under Homo sapiens amounted to 20. The compound also had an inhibition in test [2] of 50%. This compound also yielded an IC50 in test [1] of 530 nM.
The compound `Cc1ccc(C(=O)N[C@@H]2CCCC[C@@H]2NC(=O)CNC(=O)c2cccc(C(F)(F)F)c2)cc1` (racemic) displayed an inhibition in test [2] of 57%. Further, in test [1], the IC50 was found to be 550 nM.
In test [2], `NS(=O)(=O)c1ccc(C(=O)N[C@@H]2CCCC[C@@H]2NC(=O)CNC(=O)c2cccc(C(F)(F)F)c2)cc1` (racemic) yielded an inhibition of 39%. The IC50 worked out at 21 nM in [1] and 42 nM in test [3].
In test [2], `Cc1ccc(CN[C@@H]2CCCC[C@@H]2NC(=O)CNC(=O)c2cccc(C(F)(F)F)c2)c(C)c1` (racemic) registered an inhibition of 54%. Moreover, in [1], the 50% inhibitory concentration (IC50) is 2170 nM.
In the same order, the values of `O=C(CNC(=O)c1cccc(C(F)(F)F)c1)N[C@H]1CCCC[C@@H]1NCc1ccc(Cl)cc1` (racemic) are 50% and 970 nM.
Turning to `O=C(CNC(=O)c1cccc(C(F)(F)F)c1)N[C@H]1CCCC[C@H]1NCc1ccc(Cl)cc1` (racemic), in the test listed under Homo sapiens, the Selectivity ratio was 20. Moreover, the IC50 in test [5] was 268 nM; in [7], 2120 nM; in test [1], 790 nM. Further, the inhibition in [2] turned out to be 24%. In addition, in test [8], the Ratio IC50 is 7.9.
For `Cc1ccc(C(=O)N[C@@H]2CCCC[C@@H]2NC(=O)CNC(=O)c2cccc(C(F)(F)F)c2)c(C)c1` (racemic), the IC50 in [5] came out at 4130 nM; in test [7] it was 7850 nM; in test [1], 4130 nM. The Ratio IC50 in [8] came out at 1.9.

For the origin of these results see ChEMBL document CHEMBL1141565, “Discovery of disubstituted cyclohexanes as a new class of CC chemokine receptor 2 antagonists” (J Med Chem, 2008).
